Results collected from several papers.
Protocols differ between the studies behind these lines.
Target: Cytoplasmic tyrosine-protein kinase BMX (BMX, Homo sapiens, UniProt P51813)
Sequence (P51813 1-675, as in one of the studies): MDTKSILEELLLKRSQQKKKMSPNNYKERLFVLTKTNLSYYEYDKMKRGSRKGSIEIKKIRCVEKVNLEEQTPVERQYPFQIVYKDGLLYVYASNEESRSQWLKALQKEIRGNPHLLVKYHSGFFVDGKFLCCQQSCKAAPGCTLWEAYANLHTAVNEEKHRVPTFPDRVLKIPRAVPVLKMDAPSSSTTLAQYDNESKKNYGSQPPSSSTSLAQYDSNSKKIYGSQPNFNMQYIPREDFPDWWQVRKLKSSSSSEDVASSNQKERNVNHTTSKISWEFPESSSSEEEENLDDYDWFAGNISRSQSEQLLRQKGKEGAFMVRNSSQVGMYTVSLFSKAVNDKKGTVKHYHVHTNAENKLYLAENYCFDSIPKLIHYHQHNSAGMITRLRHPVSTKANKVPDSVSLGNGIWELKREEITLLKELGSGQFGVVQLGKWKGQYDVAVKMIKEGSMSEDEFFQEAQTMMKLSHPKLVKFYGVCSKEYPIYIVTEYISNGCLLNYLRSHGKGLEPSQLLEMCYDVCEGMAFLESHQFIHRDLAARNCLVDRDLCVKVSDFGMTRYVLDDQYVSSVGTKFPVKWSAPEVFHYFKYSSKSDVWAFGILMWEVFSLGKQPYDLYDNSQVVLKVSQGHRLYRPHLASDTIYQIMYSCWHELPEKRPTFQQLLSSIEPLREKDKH

Cc1nc(N2CC[C@@H](O)C2)ncc1-c1cc(C(F)(F)F)cc2[nH]ncc12  remaining binding (cell-free assay, competition with immobilised ligand; 1 µM): 100%
CC(C)[C@H](CO)Nc1nc(Nc2cc(N)cc(Cl)c2)c2ncn(C(C)C)c2n1  remaining activity (enzyme activity, inhibitor; 0.5 µM): 81.9%
COc1cc2ncnc(Nc3ccc(Oc4ccccc4)c(C)c3C)c2cc1OC  inhibition (enzyme activity, inhibitor; 1 µM): 1%
CC(=O)C1=C(C)N(c2cccc(C(F)(F)F)c2)C(=O)N[C@@H]1c1ccc(C#N)nc1  remaining binding (cell-free assay, competition with immobilised ligand; 1 µM): 97.4%
CCC1(CC)NC(=O)c2c(c3ccc(Cl)c(Cl)c3n2C)C1C#N (stereo not shown)  ΔTm (thermal stability, DSF; 10 µM): 0.1 °C
CCN(CC)CCNC(=O)c1c(C)[nH]c(/C=C2\C(=O)Nc3ccc(F)cc32)c1C  inhibition (enzyme activity, inhibitor; 0.3 µM): -1%
O=C(Nc1cccnn1)N1CCC(=Cc2cccc(Oc3ccc(C(F)(F)F)cn3)c2)CC1  remaining binding (cell-free assay, competition with immobilised ligand; 1 µM): 71%
CC/C(=N\NC(=O)NCc1cccc(O)c1)c1ccc(O)c(C)c1O  inhibition (enzyme activity, inhibitor; 0.1 µM): 3%
FC(F)(F)c1ccc2c(c1)nc(-c1cccnc1)n2C1CC1  remaining binding (cell-free assay, competition with immobilised ligand; 1 µM): 100%
Cn1c2c(Cl)c(Cl)ccc2c2cn[nH]c(=O)c21  ΔTm (thermal stability, DSF; 10 µM): 0.4 °C
c1nc2c(Nc3ccc4c(c3)OCCO4)nc(Nc3ccc4c(c3)OCCO4)nc2[nH]1  activity vs control (enzyme activity, inhibitor; 10 µM): 9.7%
CCCS(=O)(=O)Nc1ccc(F)c(C(=O)c2c[nH]c3ncc(-c4ccc(Cl)cc4)cc23)c1F  inhibition (enzyme activity, inhibitor; 1 µM): < 20%
CN(C)C1CCN(CC#Cc2nn(C3CCCC3)c3nc(NCc4ccccc4)ncc23)C1 (stereo not shown)  inhibition (enzyme activity, inhibitor, FRET; 10 µM): 14%
Cc1ccc(Nc2nccc(N(C)c3ccc4c(C)n(C)nc4c3)n2)cc1S(N)(=O)=O  inhibition (enzyme activity, inhibitor; 10 µM): 70%
Cn1c2c(c3ccccc31)C(C#N)C(C)(C)NC2=O (stereo not shown)  ΔTm (thermal stability, DSF; 10 µM): -0.4 °C
O=C(Nc1cnc(Oc2ccc(F)cc2)nc1)N1CCc2ncccc2[C@@H]1c1ccc(F)cc1  remaining binding (cell-free assay, competition with immobilised ligand; 1 µM): 94%
C#Cc1cccc(Nc2ncnc3cc(OCCOC)c(OCCOC)cc23)c1  remaining signal (cell-free assay; 0.5 µM): 100%
Cn1c2c(c3ccc(Cl)c(Cl)c31)C(C#N)C1(CCCCC1)NC2=O (racemic)  ΔTm (thermal stability, DSF; 10 µM): 0.1 °C
Cn1cc(Cl)c2c(Oc3c(F)cc(Nc4cc(Cl)nc(N)n4)cc3F)ccnc21  remaining binding (cell-free assay, competition with immobilised ligand; 0.1 µM): 97%
Fc1ccc(-c2nc3n(c2-c2ccncc2)CCS3)cc1  remaining activity (enzyme activity, inhibitor; 0.5 µM): 104%
O=C(NCc1ncc(C(F)(F)F)cc1Cl)c1ccc2c(c1)C1(CCS(=O)(=O)CC1)[C@H](C1CC1)N2S(=O)(=O)c1ccc(F)cc1  remaining binding (cell-free assay, competition with immobilised ligand; 1 µM): 100%
C[S+]([O-])c1ccc(-c2nc(-c3ccncc3)c(-c3ccc(F)cc3)[nH]2)cc1 (stereo not shown)  remaining signal (cell-free assay; 0.5 µM): 94.4%
Cn1c2c(c3ccc(Cl)c(Cl)c31)C(C#N)C1(CCNCC1)NC2=O (racemic)  ΔTm (thermal stability, DSF; 10 µM): -0.3 °C
O=C1c2ccccc2-c2n[nH]c3cccc1c23  activity vs control (enzyme activity, inhibitor; 0.5 µM): 90.8%
O=C(Nc1ccc(Oc2ccc(F)cc2)cc1)N1CCc2ncccc2[C@H]1c1ccc(F)cc1  remaining binding (cell-free assay, competition with immobilised ligand; 1 µM): 100%
N#CCCc1ccc2c(c1)-c1[nH]c3ccc([N+](=O)[O-])cc3c1CC(=O)N2  remaining signal (cell-free assay; 0.5 µM): 99.5%
CNC(=O)c1cc(Oc2ccc(NC(=O)Nc3ccc(Cl)c(C(F)(F)F)c3)cc2)ccn1  inhibition (enzyme activity, inhibitor; 10 µM): 9%
Oc1ccc(-c2nc(-c3ccncc3)c(-c3ccc(F)cc3)[nH]2)cc1  remaining signal (cell-free assay; 0.5 µM): 93.9%
Cn1cncc1C1=CN(c2ncnc3[nH]cnc23)CCS1  inhibition (enzyme activity, inhibitor, radiometric; 2 µM): 40%
CNc1cc2c(Nc3cccc(Br)c3)ncnc2cn1  remaining activity (enzyme activity, inhibitor; 0.5 µM): 93.9%
O=C(Nc1cnn(-c2csc(C(=O)NC3COC3)c2)c1)Nc1ccccc1Cl  remaining activity (enzyme activity, inhibitor; 5 µM): 106%
